This is an account of results in PMC12214485 (Scientific Reports, 2025).

Structures are written as SMILES.

The assay can be described thus: DPPH free radical scavenging assay. The essentials:
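Each well held test compound and DPPH (added as 150 µM solution, half the well volume), made up with methanol. Incubated 30 min at room temperature, then absorbance read at 517 nm. Percent inhibition was calculated from blank and sample absorbances. Ascorbic acid served as reference. Three independent experiments were run, each in triplicate.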
(The DPPH test is a chemical assay of radical scavenging.)

With `O=C1O[C@H]([C@@H](O)CO)C(O)=C1O` [Vitamin C, Ascorbic acid], the antioxidant activity is recorded as 95.1571 ± 0.057 µg/mL.
